{"source": "ChEMBL document CHEMBL2177085", "about": "(J Med Chem, 2012)", "key": {"MKN-45 [1]": {"system": "MKN-45", "assay": "Cytotoxic activity against human MKN45 cells assessed as cell viability at 5 uM incubated for 5 days by MTT assay", "format": "functional", "conditions": "MKN-45, 120 h, read-out: Activity", "in_short": "(§1)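 MTT viability: exponentially growing cells, 10 000 viable cells/well in RPMI plated overnight, then exposed to test compounds for 3 days (HT-29, Molm-14) or 5 days (Mkn-45) at 37 °C, 5% CO2. MTT added for 4 h, then SDS/HCl solubilization overnight and absorbance read at 562 nm. Viability is expressed relative to untreated cells (100%). Triplicate.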"}, "MKN-45 [2]": {"system": "MKN-45", "assay": "Cytotoxic activity against human MKN45 cells assessed as cell viability at 1 uM incubated for 5 days by MTT assay", "format": "functional", "conditions": "MKN-45, 120 h, read-out: Activity", "in_short": "as §1"}, "MKN-45 [3]": {"system": "MKN-45", "assay": "Cytotoxic activity against human MKN45 cells assessed as cell viability at 0.5 uM incubated for 5 days by MTT assay", "format": "functional", "conditions": "MKN-45, 120 h, read-out: Activity", "in_short": "as §1"}, "[4]": {"target": "Protein kinase C iota type (Homo sapiens) (UniProt P41743)", "sequence (P41743 whole entry)": "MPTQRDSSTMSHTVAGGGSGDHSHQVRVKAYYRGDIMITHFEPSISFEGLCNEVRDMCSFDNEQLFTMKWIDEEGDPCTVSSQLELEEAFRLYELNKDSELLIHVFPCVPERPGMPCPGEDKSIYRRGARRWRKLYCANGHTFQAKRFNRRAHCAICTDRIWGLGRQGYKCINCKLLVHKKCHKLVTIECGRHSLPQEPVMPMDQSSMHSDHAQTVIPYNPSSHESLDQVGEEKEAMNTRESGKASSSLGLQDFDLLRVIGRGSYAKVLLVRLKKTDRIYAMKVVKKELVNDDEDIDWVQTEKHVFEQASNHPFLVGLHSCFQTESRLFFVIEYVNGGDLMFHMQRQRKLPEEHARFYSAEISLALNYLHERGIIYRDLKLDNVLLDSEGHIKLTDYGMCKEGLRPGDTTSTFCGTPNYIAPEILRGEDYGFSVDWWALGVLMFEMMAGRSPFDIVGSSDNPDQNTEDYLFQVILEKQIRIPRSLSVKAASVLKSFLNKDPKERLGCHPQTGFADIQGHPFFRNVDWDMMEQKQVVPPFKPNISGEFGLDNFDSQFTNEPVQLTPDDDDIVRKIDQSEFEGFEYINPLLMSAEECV", "assay": "Inhibition of PKCiota assessed as enzyme residual activity at 10 uM relative to untreated control", "in_short": "(§2)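 Residual kinase activity at 10 μM compound, determined by a commercial kinase profiling service (Millipore) across 15 kinases of different classes. Each compound tested in duplicate.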"}, "[5]": {"target": "Platelet-derived growth factor receptor beta (Homo sapiens) (UniProt P09619)", "sequence (P09619 whole entry)": "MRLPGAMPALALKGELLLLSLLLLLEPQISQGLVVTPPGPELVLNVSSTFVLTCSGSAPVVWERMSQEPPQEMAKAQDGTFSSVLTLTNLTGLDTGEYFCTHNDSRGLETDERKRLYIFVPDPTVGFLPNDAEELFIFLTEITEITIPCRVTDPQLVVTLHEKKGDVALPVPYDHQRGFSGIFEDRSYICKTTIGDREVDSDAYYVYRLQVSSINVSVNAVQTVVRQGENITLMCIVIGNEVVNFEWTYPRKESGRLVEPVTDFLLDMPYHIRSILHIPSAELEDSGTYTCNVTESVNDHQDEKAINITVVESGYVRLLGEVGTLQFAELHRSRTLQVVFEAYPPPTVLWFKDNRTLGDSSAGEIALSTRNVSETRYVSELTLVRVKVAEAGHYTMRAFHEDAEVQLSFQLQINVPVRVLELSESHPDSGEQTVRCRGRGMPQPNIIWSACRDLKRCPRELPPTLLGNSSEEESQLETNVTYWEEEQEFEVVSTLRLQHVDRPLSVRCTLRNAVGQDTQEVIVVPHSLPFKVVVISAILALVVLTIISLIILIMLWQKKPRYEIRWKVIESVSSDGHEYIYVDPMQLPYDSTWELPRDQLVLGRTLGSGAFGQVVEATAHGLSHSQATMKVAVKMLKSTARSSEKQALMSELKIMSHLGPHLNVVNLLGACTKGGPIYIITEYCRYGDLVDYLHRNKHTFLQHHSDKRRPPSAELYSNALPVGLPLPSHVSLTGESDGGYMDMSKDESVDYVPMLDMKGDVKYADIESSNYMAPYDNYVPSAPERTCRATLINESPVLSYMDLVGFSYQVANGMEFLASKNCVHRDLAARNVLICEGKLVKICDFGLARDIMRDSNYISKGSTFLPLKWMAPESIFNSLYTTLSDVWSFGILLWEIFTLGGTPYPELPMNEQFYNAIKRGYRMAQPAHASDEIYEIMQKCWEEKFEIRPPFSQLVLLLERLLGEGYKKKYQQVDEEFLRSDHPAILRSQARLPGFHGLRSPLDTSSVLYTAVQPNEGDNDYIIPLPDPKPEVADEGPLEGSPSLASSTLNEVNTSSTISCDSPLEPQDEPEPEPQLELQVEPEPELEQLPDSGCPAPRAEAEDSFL", "assay": "Inhibition of PDGFRbeta assessed as enzyme residual activity at 10 uM relative to untreated control", "in_short": "as §2"}, "[6]": {"target": "Vascular endothelial growth factor receptor 2 (Homo sapiens, UniProt P35968)", "sequence (P35968 whole entry)": "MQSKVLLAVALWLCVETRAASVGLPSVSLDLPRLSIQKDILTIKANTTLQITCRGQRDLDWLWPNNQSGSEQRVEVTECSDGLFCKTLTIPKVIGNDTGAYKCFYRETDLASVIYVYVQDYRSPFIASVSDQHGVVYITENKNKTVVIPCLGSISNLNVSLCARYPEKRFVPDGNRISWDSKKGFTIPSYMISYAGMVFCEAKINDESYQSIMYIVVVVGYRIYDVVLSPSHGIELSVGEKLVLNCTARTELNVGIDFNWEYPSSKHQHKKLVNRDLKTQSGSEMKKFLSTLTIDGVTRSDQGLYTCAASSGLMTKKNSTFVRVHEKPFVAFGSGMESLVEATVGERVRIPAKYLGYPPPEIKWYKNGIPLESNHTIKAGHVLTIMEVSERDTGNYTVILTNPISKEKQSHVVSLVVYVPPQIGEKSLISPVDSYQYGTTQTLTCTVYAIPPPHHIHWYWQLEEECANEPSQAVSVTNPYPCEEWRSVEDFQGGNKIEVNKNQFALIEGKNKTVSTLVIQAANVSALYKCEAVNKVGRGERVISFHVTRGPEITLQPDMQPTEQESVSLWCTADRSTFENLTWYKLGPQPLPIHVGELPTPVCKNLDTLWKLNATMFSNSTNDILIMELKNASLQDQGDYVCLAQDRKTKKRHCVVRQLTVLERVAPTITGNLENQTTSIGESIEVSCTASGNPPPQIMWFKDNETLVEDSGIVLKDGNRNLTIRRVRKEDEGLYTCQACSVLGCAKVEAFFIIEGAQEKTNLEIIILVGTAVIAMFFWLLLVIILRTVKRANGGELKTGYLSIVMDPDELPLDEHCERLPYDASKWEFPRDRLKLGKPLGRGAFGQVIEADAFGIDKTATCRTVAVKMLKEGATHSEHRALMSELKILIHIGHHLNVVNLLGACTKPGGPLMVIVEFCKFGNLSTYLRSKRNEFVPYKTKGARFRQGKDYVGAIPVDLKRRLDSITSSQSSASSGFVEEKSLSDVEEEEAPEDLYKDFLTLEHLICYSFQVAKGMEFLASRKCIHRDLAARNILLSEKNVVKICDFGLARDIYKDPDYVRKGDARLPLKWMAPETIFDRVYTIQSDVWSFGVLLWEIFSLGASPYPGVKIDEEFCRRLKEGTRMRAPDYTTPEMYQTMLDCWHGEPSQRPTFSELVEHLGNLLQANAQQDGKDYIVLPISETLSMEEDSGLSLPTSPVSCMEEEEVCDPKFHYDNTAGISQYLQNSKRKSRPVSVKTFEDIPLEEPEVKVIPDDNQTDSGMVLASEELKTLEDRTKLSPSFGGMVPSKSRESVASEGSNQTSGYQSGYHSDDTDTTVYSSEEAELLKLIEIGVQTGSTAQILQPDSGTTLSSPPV", "assay": "Inhibition of VEGFR2 assessed as enzyme residual activity at 10 uM relative to untreated control", "in_short": "as §2"}, "[7]": {"target": "Receptor-type tyrosine-protein kinase FLT3 (Homo sapiens) (UniProt P36888)", "assay": "Inhibition of FLT3 assessed as enzyme residual activity at 10 uM relative to untreated control", "in_short": "as §2"}, "[8]": {"target": "RAF proto-oncogene serine/threonine-protein kinase (Homo sapiens) (UniProt P04049)", "sequence (P04049 whole entry)": "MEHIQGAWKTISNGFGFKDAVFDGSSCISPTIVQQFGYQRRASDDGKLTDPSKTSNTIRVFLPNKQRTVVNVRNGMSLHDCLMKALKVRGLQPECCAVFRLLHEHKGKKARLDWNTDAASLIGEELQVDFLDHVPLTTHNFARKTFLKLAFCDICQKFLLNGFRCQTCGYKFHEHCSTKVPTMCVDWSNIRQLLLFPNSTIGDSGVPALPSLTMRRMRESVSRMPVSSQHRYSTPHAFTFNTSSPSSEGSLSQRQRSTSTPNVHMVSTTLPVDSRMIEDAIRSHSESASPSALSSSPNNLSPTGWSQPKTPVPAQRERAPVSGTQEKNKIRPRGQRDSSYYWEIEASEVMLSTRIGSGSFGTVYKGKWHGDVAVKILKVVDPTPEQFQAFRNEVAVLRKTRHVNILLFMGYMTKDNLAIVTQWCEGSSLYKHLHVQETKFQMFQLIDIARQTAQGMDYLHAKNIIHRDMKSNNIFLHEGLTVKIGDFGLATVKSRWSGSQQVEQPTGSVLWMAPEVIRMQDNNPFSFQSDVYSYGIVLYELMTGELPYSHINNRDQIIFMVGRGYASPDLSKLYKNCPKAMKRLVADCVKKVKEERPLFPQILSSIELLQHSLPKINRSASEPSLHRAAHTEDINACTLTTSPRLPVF", "assay": "Inhibition of c-RAF assessed as enzyme residual activity at 10 uM relative to untreated control", "in_short": "as §2"}, "[9]": {"target": "Cyclin-dependent kinase 2/cyclin A (Homo sapiens) (UniProt P24941+P20248+P78396)", "assay": "Inhibition of CDK2/cyclinA assessed as enzyme residual activity at 10 uM relative to untreated control", "format": "protein-complex assay", "in_short": "as §2"}, "[10]": {"target": "Cyclin-dependent kinase 1/cyclin B1 (Homo sapiens) (UniProt P06493+P14635)", "sequence (P06493 whole entry, looked up)": "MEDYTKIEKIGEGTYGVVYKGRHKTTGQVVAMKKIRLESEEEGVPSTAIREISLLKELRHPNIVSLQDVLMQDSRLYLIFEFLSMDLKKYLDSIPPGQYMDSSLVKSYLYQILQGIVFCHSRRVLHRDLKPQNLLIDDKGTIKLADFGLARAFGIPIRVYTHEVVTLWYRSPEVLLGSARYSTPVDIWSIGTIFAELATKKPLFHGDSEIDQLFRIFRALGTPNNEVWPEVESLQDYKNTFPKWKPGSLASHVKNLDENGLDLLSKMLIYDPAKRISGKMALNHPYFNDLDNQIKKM", "sequence (P14635 whole entry, looked up)": "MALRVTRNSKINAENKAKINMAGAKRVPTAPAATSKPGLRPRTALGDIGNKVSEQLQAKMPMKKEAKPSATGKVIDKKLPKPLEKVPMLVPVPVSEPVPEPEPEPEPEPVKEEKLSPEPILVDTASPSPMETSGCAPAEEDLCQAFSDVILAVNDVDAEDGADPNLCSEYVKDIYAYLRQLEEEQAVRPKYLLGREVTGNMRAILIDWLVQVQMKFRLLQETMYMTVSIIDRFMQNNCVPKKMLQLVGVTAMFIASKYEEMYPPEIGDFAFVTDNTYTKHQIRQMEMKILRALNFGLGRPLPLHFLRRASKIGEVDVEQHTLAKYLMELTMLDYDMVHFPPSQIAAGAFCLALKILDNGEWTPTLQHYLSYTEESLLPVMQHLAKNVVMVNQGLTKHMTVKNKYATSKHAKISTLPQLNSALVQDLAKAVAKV", "assay": "Inhibition of CDK1/cyclinB assessed as enzyme residual activity at 10 uM relative to untreated control", "format": "protein-complex assay", "in_short": "as §2"}, "[11]": {"target": "Glycogen synthase kinase-3 beta (Homo sapiens, UniProt P49841)", "sequence (P49841 whole entry)": "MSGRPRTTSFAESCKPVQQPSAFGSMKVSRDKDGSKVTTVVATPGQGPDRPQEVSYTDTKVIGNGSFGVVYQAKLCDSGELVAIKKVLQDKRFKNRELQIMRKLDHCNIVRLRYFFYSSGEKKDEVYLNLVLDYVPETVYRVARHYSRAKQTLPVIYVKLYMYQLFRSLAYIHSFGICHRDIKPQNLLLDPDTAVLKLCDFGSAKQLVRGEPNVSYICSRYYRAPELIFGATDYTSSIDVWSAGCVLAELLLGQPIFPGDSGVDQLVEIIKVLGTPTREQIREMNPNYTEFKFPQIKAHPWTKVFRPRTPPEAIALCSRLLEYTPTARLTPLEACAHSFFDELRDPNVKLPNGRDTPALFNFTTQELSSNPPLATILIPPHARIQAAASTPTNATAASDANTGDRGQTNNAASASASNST", "assay": "Inhibition of GSK3beta", "in_short": "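IC50 determined by a commercial kinase profiling service (Millipore IC50 Profiler); duplicate testing.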"}, "[12]": {"target": "T1, Receptor-type tyrosine-protein kinase FLT3 (Homo sapiens, UniProt P36888)", "T1 sequence (P36888 whole entry)": "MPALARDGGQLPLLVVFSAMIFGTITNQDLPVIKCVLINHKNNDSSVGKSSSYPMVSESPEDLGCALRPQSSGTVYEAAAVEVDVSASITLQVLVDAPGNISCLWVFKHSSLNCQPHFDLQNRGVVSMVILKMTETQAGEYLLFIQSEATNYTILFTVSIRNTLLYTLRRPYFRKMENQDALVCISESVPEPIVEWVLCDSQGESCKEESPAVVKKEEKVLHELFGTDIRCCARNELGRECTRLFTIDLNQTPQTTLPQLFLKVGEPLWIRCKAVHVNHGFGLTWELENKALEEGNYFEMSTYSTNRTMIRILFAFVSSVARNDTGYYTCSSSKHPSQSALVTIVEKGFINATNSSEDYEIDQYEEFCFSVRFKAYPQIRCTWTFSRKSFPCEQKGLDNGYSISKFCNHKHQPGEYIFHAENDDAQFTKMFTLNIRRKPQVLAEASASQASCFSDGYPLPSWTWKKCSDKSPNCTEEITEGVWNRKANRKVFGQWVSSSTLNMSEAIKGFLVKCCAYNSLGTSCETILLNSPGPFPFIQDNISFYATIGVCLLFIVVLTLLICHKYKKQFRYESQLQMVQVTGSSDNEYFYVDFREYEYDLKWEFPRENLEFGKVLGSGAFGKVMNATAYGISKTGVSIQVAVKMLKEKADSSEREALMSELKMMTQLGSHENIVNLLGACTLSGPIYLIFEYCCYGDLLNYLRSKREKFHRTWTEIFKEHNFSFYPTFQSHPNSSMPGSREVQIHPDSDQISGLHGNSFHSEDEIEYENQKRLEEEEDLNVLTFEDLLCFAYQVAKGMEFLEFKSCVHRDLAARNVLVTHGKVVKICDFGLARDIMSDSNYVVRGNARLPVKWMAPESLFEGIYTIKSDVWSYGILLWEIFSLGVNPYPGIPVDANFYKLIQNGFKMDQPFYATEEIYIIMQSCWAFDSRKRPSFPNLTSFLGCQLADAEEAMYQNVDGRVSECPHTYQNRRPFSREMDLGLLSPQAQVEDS", "assay": "Inhibition of FLT3", "in_short": "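Run as an outsourced kinase profiling service (Millipore IC50 Profiler), with the protocol referred to the provider. Gives IC50 values and residual activity at 10 μM test compound. Compounds tested in duplicate.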"}, "[13]": {"assay": "Inhibition of angiogenesis in chick embryo model assessed as reduction in vessel growth at 26 nM incubated for 24 hrs", "format": "functional, Gallus gallus", "in_short": "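White leghorn eggs incubated at 37.5 °C, 62% humidity. At 70 h, albumen removed and shell windowed. From 75 h, 15 agarose pellets (from a 26 mM DMSO stock in 2% agarose; final concentration 26 nM) placed on the area vasculosa.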"}, "MKN-45 [14]": {"system": "MKN-45", "assay": "Induction of apoptosis in human MKN45 assessed as accumulation at subG1 phase at 20 uM incubated for 7 days by flow cytometry (reference value: 10.9 +/- 3.2%)", "format": "functional"}, "MKN-45 [15]": {"system": "MKN-45", "assay": "Induction of apoptosis in human MKN45 assessed as accumulation at subG1 phase at 5 uM incubated for 7 days by flow cytometry (reference value: 10.9 +/- 3.2%)", "format": "functional"}, "MKN-45 [16]": {"system": "MKN-45", "assay": "Induction of apoptosis in human MKN45 assessed as accumulation at subG1 phase at 1 uM incubated for 7 days by flow cytometry (reference value: 10.9 +/- 3.2%)", "format": "functional"}, "HUVEC [17]": {"system": "HUVEC", "assay": "Induction of apoptosis in human HUVEC assessed as accumulation at subG1 phase at 2.6 uM incubated for 4 days by flow cytometry (reference value: 15.4 +/- 1.5%)", "format": "functional"}, "HUVEC [18]": {"system": "HUVEC", "assay": "Induction of apoptosis in human HUVEC assessed as accumulation at subG1 phase at 0.79 uM incubated for 4 days by flow cytometry (reference value: 15.4 +/- 1.5%)", "format": "functional"}, "MOLM-14 [19]": {"system": "MOLM-14", "assay": "Cytotoxic activity against human MOLM14 cells assessed as cell viability at 50 uM incubated for 3 days by MTT assay", "format": "functional", "conditions": "MOLM-14, 72 h, read-out: Activity", "in_short": "as §1"}, "MOLM-14 [20]": {"system": "MOLM-14", "assay": "Cytotoxic activity against human MOLM14 cells assessed as cell viability at 20 uM incubated for 3 days by MTT assay", "format": "functional", "conditions": "MOLM-14, 72 h, read-out: Activity", "in_short": "as §1"}, "MOLM-14 [21]": {"system": "MOLM-14", "assay": "Cytotoxic activity against human MOLM14 cells assessed as cell viability at 10 uM incubated for 3 days by MTT assay", "format": "functional", "conditions": "MOLM-14, 72 h, read-out: Activity", "in_short": "as §1"}, "MKN-45 [22]": {"system": "MKN-45", "assay": "Cytotoxic activity against human MKN45 cells assessed as cell viability at 50 uM incubated for 5 days by MTT assay", "format": "functional", "conditions": "MKN-45, 120 h, read-out: Activity", "in_short": "as §1"}}, "data": [{"smiles": "COc1cc(C2=C(c3c[nH]c4cnccc34)C(=O)NC2=O)cc(OC)c1OC", "values": [{"measurement": "viability at 5 µM", "setting": "MKN-45 [1]", "value": 105, "unit": "%"}, {"measurement": "viability at 1 µM", "setting": "MKN-45 [2]", "value": 107, "unit": "%"}, {"measurement": "viability at 0.5 µM", "setting": "MKN-45 [3]", "value": 99.2, "unit": "%"}, {"measurement": "Activity", "setting": "[4]", "value": 99, "unit": "%"}, {"measurement": "Activity", "setting": "[5]", "value": 106, "unit": "%"}, {"measurement": "Activity", "setting": "[6]", "value": 1, "unit": "%"}, {"measurement": "Activity", "setting": "[7]", "value": 0, "unit": "%"}, {"measurement": "Activity", "setting": "[8]", "value": 117, "unit": "%"}, {"measurement": "Activity", "setting": "[9]", "value": 88, "unit": "%"}, {"measurement": "Activity", "setting": "[10]", "value": 80, "unit": "%"}, {"measurement": "IC50", "setting": "[11]", "value": 9, "unit": "nM"}, {"measurement": "IC50", "setting": "[12]", "value": 18, "unit": "nM"}, {"measurement": "inhibition (INH)", "setting": "[13]", "value": 32, "unit": "%"}, {"measurement": "Activity", "setting": "MKN-45 [14]", "value": 28.3, "unit": "%"}, {"measurement": "Activity", "setting": "MKN-45 [15]", "value": 15.8, "unit": "%"}, {"measurement": "Activity", "setting": "MKN-45 [16]", "value": 12.8, "unit": "%"}, {"measurement": "Activity", "setting": "HUVEC [17]", "value": 66.3, "unit": "%"}, {"measurement": "Activity", "setting": "HUVEC [18]", "value": 48, "unit": "%"}, {"measurement": "viability at 50 µM", "setting": "MOLM-14 [19]", "value": 2.4, "unit": "%"}, {"measurement": "viability at 20 µM", "setting": "MOLM-14 [20]", "value": 5.39, "unit": "%"}, {"measurement": "viability at 10 µM", "setting": "MOLM-14 [21]", "value": 9.35, "unit": "%"}, {"measurement": "viability at 50 µM", "setting": "MKN-45 [22]", "value": 68.6, "unit": "%"}]}]}
